The source of these data is ChEMBL document CHEMBL1268807, “Discovery of small molecule inhibitors of the PH domain leucine-rich repeat protein phosphatase (PHLPP) by chemical and virtual screening” (J Med Chem, 2010).

Active and inactive are the calls of the source. The rule behind the calls is not given here.

Experiment [1] in a line: Inhibition of PHLPP expressed in 24 hrs serum starved Cos7 cells assessed as increase of Akt phosphorylation after 30 mins by immunoblotting. The note with it: COS-7. On the technique in general: Immunoblotting shows a protein as a band on a membrane.
A short description of experiment [2]: Inhibition of PHLPP in human […] cells assessed as increase of phosphorylation of FoxO1/3alpha on Thr 24/32 at 100 to 250 uM after 24 hrs by immunoblotting. Format: cell-based. Summed up: (§1)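 HT29 colon cells kept in DMEM with 5% FBS were given compounds (100 or 250 μM, DMSO vehicle) for 24 h, then lysed on ice. […] Densitometry normalized to actin and expressed relative to control lanes; three experiments, mean ± SEM.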

Experiment [3] concerns COS-7. Kind of experiment: Inhibition of PHLPP expressed in 24 hrs serum starved Cos7 cells assessed as half maximal increase of phosphorylation of Akt substrate after 30 mins by immunoblotting. The note with it: in the assay text read “after 35 mins” for “after 30 mins”. Format: cell-based. The method, boiled down: (§2)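 COS 7 cells serum-starved 24 h in serum-free DMEM, then exposed 35 min at 37 °C to inhibitor over 4−400 or 3−300 μM; DMSO control. Lysates were immunoblotted for pSer473, pThr308, phospho-Akt-substrate motif, and actin. Densitometry normalized to actin and to DMSO (set to 1), fit to eq 2; four separate experiments, mean ± SEM.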

Experiment [4] has as its target T1, Protein phosphatase 1A (Homo sapiens) (UniProt P35813).
T1 sequence (whole entry): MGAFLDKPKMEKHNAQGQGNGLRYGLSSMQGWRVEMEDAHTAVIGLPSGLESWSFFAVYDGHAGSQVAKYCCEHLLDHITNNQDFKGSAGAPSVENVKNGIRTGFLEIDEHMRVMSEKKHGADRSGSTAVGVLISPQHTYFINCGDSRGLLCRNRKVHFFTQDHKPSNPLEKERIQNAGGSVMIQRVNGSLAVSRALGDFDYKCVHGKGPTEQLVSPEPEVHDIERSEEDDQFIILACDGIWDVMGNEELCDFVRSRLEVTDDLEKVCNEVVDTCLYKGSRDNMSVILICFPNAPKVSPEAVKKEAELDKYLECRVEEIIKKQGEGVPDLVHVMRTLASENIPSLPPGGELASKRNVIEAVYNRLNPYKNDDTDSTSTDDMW
The experiment can be described thus: Inhibition of PP2Calpha at 10 uM. Summed up: (§3)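 PP1, PP2B or PP2Cα phosphatase domain with 8 mM pNPP in each enzyme's optimal buffer. Compound added; activity taken from A405 and expressed relative to DMSO control. At least three experiments, mean ± SEM.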

Experiment [5] deals with COS-7. Kind of experiment: Induction of apoptosis assessed as basal level of apoptotic cells in african green monkey COS7 cells at 50 uM after 24 hrs by trypan blue exclusion assay.
Experiment [6] has as its target Serine/threonine protein phosphatase PP2B-alpha catalytic subunit (Homo sapiens) (UniProt P16298). Kind of experiment: Inhibition of protein phosphatase 2B at 10 uM. The method, boiled down:
as §3

The target in experiment [7] is T1, Protein phosphatase 1A (Homo sapiens). The experiment can be described thus: Inhibition of PP2Calpha at 100 uM. Summed up:
as §3

Experiment [8] addresses T2, PH domain leucine-rich repeat-containing protein phosphatase 2 (Homo sapiens) (UniProt Q6ZVD8).
T2 sequence (whole entry): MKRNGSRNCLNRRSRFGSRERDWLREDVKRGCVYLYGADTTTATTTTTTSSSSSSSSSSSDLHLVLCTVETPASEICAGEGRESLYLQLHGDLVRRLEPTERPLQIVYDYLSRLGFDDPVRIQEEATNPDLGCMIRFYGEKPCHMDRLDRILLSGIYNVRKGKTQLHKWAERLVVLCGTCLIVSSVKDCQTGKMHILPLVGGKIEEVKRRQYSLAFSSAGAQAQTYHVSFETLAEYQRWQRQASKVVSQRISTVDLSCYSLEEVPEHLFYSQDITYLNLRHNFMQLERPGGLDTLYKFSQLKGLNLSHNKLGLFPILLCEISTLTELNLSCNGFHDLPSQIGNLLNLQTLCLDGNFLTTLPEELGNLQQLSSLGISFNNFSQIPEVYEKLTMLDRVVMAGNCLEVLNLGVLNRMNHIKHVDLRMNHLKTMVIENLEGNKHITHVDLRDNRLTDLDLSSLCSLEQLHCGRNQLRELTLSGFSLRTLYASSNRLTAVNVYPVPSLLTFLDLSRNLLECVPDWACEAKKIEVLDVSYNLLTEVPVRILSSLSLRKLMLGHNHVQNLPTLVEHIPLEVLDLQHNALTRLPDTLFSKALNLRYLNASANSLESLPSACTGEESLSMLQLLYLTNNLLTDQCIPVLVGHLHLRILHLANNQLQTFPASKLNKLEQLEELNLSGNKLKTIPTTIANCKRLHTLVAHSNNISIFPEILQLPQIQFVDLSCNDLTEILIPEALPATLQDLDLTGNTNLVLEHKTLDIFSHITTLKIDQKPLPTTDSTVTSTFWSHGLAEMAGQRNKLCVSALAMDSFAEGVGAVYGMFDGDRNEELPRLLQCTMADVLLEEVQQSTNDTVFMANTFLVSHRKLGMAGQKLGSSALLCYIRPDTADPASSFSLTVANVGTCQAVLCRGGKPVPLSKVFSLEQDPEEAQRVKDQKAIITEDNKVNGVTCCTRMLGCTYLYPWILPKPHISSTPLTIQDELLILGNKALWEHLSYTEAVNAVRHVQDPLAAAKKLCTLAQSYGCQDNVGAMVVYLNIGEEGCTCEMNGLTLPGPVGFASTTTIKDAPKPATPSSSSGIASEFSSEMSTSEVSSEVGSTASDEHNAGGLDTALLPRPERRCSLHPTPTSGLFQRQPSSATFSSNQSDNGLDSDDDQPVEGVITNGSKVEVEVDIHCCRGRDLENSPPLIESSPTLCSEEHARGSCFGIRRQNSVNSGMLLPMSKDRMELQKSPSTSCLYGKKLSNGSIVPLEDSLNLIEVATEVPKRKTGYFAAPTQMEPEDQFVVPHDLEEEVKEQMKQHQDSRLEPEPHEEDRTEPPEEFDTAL
The note with it: 10 uM.

For the next experiment, the system named is HT-29 (Homo sapiens). The experiment can be described thus: Inhibition of PHLPP in human HT29 cells assessed as increase of phosphorylation of Akt on Ser 473 at 100 to 250 uM after 24 hrs by immunoblotting relative to control.
Experiment [9] is described as follows: Inhibition of PHLPP in human […] cells assessed as increase of phosphorylation of GSK3 alpha/beta on Ser21/9 at 100 to 250 uM after 24 hrs by immunoblotting. Format: cell-based. Summed up:
as §1

Experiment [10] concerns COS-7. The experiment can be described thus: Inhibition of PHLPP expressed in 24 hrs serum starved Cos7 cells assessed as half maximal increase of phosphorylation on Thr308 after 30 mins by immunoblotting. As to conditions: in the assay text read “after 35 mins” for “after 30 mins”. Format: cell-based. The method, boiled down:
as §2

Experiment [11] in a line: Inhibition of protein phosphatase 1 at 100 uM. Summed up: as §3
A short description of experiment [12]: Inhibition of protein phosphatase 1 at 10 uM. The method, boiled down: as §3

As usually defined, the IC50 is the concentration at which inhibition is half-maximal. As usually defined, the inhibition is how much of the control response was suppressed. Consider `Nc1c(S(=O)(=O)O)cc(Nc2cccc(S(N)(=O)=O)c2)c2c1C(=O)c1ccccc1C2=O`, for which the IC50 in [1] is 30 µM. The inhibition entry (in experiment [2]; in the experiment on HT-29 (Homo sapiens); in experiment [9]) was “Active” in each case. Besides, the Activity in the experiment with COS-7 [3] worked out at 36.4 µM; in the experiment with COS-7 [10], 132 µM. The inhibition entry in experiment [4], in [6] and in [12] was “inactive” throughout. Besides, in the experiment on COS-7 [5], the basal apoptotic cells is recorded as 12%. Besides, the inhibition in experiment [7] was 50%; in experiment [8], 80%; in [11], 50%.
